Source: ChEMBL document CHEMBL4680165, “β-Lactams with antiproliferative and antiapoptotic activity in breast and chemoresistant colon cancer cells” (Eur J Med Chem, 2020)
Calls of active or inactive are those of the source. No cut-off for these calls is given here.

Assays:
MCF7 = assay: Antiproliferative activity against human MCF7 cells assessed as reduction in cell viability after 72 hrs by alamar blue assay; format: functional, cell-based; details: MCF7, 72 h
In short: (§1)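 Cells seeded at 5 x 10^3/well (MCF-7) or 1 x 10^4/well (HT-29, HEK-293T) and treated after 24 h with serial dilutions (0.001-100 µM) in 1% v/v ethanol vehicle. Alamar Blue 10% v/v added at 72 h, then 3-5 h at 37 °C in the dark; fluorescence ex 530/em 590 nm. Viability relative to vehicle; IC50 from dose-response curves; mean of three experiments in triplicate.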

HT-29 [1] = assay: Antiproliferative activity against human HT-29 cells assessed as reduction in cell viability after 72 hrs by alamar blue assay; format: functional, cell-based; details: HT-29, 72 h; in short: as §1
[2] = Selectivity index, ratio of IC50 for human MCF7 cells to IC50 for human HT-29 cells assessed as reduction in cell viability after 72 hrs by alamar blue assay; format: functional
[3] = Half life of the compound in phosphate buffer at pH 7.4 by HPLC analysis; format: physicochemical
In short: (§2)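 Compound stock was 1 mg/mL in mobile phase; 30 µL was diluted into 1 mL phosphate buffer (pH 4, 7.4 or 9) and held at 37 °C. Samples were taken at 0, 5, 30 and 60 min, then hourly to 24 h. Analysis was reverse-phase C18 HPLC with acetonitrile/water mobile phase at 1 mL/min and detection at 254 nm.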

[4] = Half life of the compound in phosphate buffer at pH 9 by HPLC analysis; format: physicochemical; in short: as §2
[5] = Half life of the compound in phosphate buffer at pH 4 by HPLC analysis; format: physicochemical; in short: as §2
HT-29 [6] = assay: Antiangiogenic activity in human HT29 cells assessed as reduction in IL-1alpha secretion at 5 uM after 24 hrs by ELISA; format: functional, cell-based
In short: (§3)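 HT-29 cells at 5 x 10^4 per well, cultured 24 h and then exposed to 5 µM compound. Conditioned medium collected on ice and stored at -80 °C. Cytokines and angiogenic, vascular-injury and chemokine factors measured by multiplex panels with overnight supernatant incubation (Angiogenesis Panel 1 and Vascular Injury Panel 2 same day). Medium undiluted except 1:4 for Vascular Injury Panel 2. Secretion normalised to lysate protein by BCA.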

HT-29 [7] = assay: Antiangiogenic activity in human HT29 cells assessed as reduction in IL-1beta secretion at 5 uM after 24 hrs by ELISA; format: functional, cell-based; in short: as §3
HT-29 [8] = assay: Antiangiogenic activity in human HT29 cells assessed as reduction in VEGF secretion at 5 uM after 24 hrs by ELISA; format: functional, cell-based; in short: as §3
HT-29 [9] = assay: Antiangiogenic activity in human HT-29 cells assessed as increase in IL-1RA secretion at 5 uM after 24 hrs by ELISA; format: functional, cell-based; in short: as §3
Bos taurus = species on record: Bos taurus; assay: Inhibition of bovine brain tubulin polymerization at 10 uM measured at 30 sec interval for 30 mins in presence of GTP by turbidimetry-based spectrophotometric method

COc1ccc([C@H]2[C@H](Cl)C(=O)N2c2cc(OC)c(OC)c(OC)c2)cc1F
IC50 (MCF7): 40 nM
IC50 (HT-29 [1]): 15 nM

COc1ccc([C@@H]2N(c3cc(OC)c(OC)c(OC)c3)C(=O)C2(Cl)Cl)cc1Cl
IC50 (MCF7): 140 nM
IC50 (HT-29 [1]): 154 nM
Ratio IC50 [2]: 0.91

C=C[C@@H]1C(=O)N(c2cc(OC)c(OC)c(OC)c2)[C@H]1c1ccc(OC)c(F)c1
IC50 (MCF7): 38 nM
IC50 (HT-29 [1]): 37 nM

C=C[C@@H]1C(=O)N(c2cc(OC)c(OC)c(OC)c2)[C@H]1c1ccc(OC)c(I)c1
IC50 (MCF7): 215 nM
IC50 (HT-29 [1]): 306 nM
Ratio IC50 [2]: 0.7

COc1ccc([C@H]2[C@H](N)C(=O)N2c2cc(OC)c(OC)c(OC)c2)cc1F
IC50 (MCF7): 483 nM
IC50 (HT-29 [1]): 238 nM
Ratio IC50 [2]: 2.03

COc1ccc([C@H]2[C@H](c3ccccc3)C(=O)N2c2cc(OC)c(OC)c(OC)c2)cc1I
IC50 (MCF7): 648 nM
IC50 (HT-29 [1]): 355 nM
Ratio IC50 [2]: 1.83
half-life [3]: 14 h
half-life [4]: 5 h
half-life [5]: 15 h

COc1ccc([C@H]2[C@H](Cl)C(=O)N2c2cc(OC)c(OC)c(OC)c2)cc1C
IC50 (MCF7): 433 nM
IC50 (HT-29 [1]): 222 nM
Ratio IC50 [2]: 1.95

C=C[C@@H]1C(=O)N(c2cc(OC)c(OC)c(OC)c2)[C@H]1c1ccc(OC)c(Br)c1
IC50 (MCF7): 88 nM
IC50 (HT-29 [1]): 91 nM
Ratio IC50 [2]: 0.97

COc1ccc([C@@H]2N(c3cc(OC)c(OC)c(OC)c3)C(=O)C2(Cl)Cl)cc1F
IC50 (MCF7): 173 nM
IC50 (HT-29 [1]): 117 nM
Ratio IC50 [2]: 1.48

COc1ccc([C@H]2[C@H](Oc3ccccc3)C(=O)N2c2cc(OC)c(OC)c(OC)c2)cc1F (relative stereo)
IC50 (MCF7): 73 nM
IC50 (HT-29 [1]): 155 nM
Ratio IC50 [2]: 0.47

COc1ccc([C@H]2CC(=O)N2c2cc(OC)c(OC)c(OC)c2)cc1I
IC50 (MCF7): 821 nM
IC50 (HT-29 [1]): 260 nM
Ratio IC50 [2]: 3.16

COc1ccc([C@H]2[C@H](c3ccccc3)C(=O)N2c2cc(OC)c(OC)c(OC)c2)cc1C
IC50 (MCF7): 462 nM
IC50 (HT-29 [1]): 153 nM
Ratio IC50 [2]: 3.02

COc1ccc([C@@H]2N(c3cc(OC)c(OC)c(OC)c3)C(=O)C2(Cl)Cl)cc1I
IC50 (MCF7): 885 nM
IC50 (HT-29 [1]): 251 nM
Ratio IC50 [2]: 3.53

COc1ccc([C@H]2[C@H](Oc3ccccc3)C(=O)N2c2cc(OC)c(OC)c(OC)c2)cc1Cl
IC50 (MCF7): 430 nM
IC50 (HT-29 [1]): 314 nM
Ratio IC50 [2]: 1.37
half-life [3]: > 15 h
half-life [4]: > 15 h
half-life [5]: > 15 h

COc1ccc([C@H]2[C@H](c3ccccc3)C(=O)N2c2cc(OC)c(OC)c(OC)c2)cc1O
IC50 (MCF7): 4 nM
IC50 (HT-29 [1]): 430 nM
Ratio IC50 [2]: 0.01
Activity (HT-29 [6]): inactive
Activity (HT-29 [7]): inactive
Activity (HT-29 [8]): inactive
Activity (HT-29 [9]): Active

COc1ccc([C@@H]2N(c3cc(OC)c(OC)c(OC)c3)C(=O)C2(Cl)Cl)cc1Br
IC50 (MCF7): 1120 nM
IC50 (HT-29 [1]): 1540 nM
Ratio IC50 [2]: 0.73

COc1ccc([C@H]2[C@H](c3ccccc3)C(=O)N2c2cc(OC)c(OC)c(OC)c2)cc1Cl
IC50 (MCF7): 230 nM
IC50 (HT-29 [1]): 24 nM
Ratio IC50 [2]: 9.58

COc1ccc([C@H]2CC(=O)N2c2cc(OC)c(OC)c(OC)c2)cc1C
IC50 (MCF7): 317 nM
IC50 (HT-29 [1]): 189 nM
Ratio IC50 [2]: 1.68

COc1ccc([C@H]2CC(=O)N2c2cc(OC)c(OC)c(OC)c2)cc1Br
IC50 (MCF7): 60 nM
IC50 (HT-29 [1]): 64 nM
Ratio IC50 [2]: 0.94

COc1ccc([C@H]2[C@H](Cl)C(=O)N2c2cc(OC)c(OC)c(OC)c2)cc1I
IC50 (MCF7): 421 nM
IC50 (HT-29 [1]): 190 nM
Ratio IC50 [2]: 2.22

COc1ccc([C@H]2CC(=O)N2c2cc(OC)c(OC)c(OC)c2)cc1F
IC50 (MCF7): 22 nM
IC50 (HT-29 [1]): 15 nM
Ratio IC50 [2]: 1.47
Activity (HT-29 [6]): inactive
Activity (HT-29 [7]): inactive
Activity (HT-29 [8]): inactive
Activity (HT-29 [9]): Active

COc1ccc([C@H]2[C@H](Oc3ccccc3)C(=O)N2c2cc(OC)c(OC)c(OC)c2)cc1C
IC50 (MCF7): 2240 nM
IC50 (HT-29 [1]): 313 nM
Ratio IC50 [2]: 7.14

COc1ccc([C@H]2[C@H](O)C(=O)N2c2cc(OC)c(OC)c(OC)c2)cc1Br
IC50 (MCF7): 44 nM
IC50 (HT-29 [1]): 9 nM
Ratio IC50 [2]: 4.89
inhibition (Bos taurus): Active

COc1ccc([C@H]2CC(=O)N2c2cc(OC)c(OC)c(OC)c2)cc1Cl
IC50 (MCF7): 140 nM
IC50 (HT-29 [1]): 154 nM
Ratio IC50 [2]: 0.91

C=C(C)[C@@H]1C(=O)N(c2cc(OC)c(OC)c(OC)c2)[C@H]1c1ccc(OC)c(Br)c1
IC50 (MCF7): 284 nM
IC50 (HT-29 [1]): 333 nM
Ratio IC50 [2]: 0.83

COc1ccc([C@H]2[C@H](Oc3ccccc3)C(=O)N2c2cc(OC)c(OC)c(OC)c2)cc1Br
IC50 (MCF7): 818 nM
IC50 (HT-29 [1]): 577 nM
Ratio IC50 [2]: 1.42

COc1ccc([C@H]2[C@H](N)C(=O)N2c2cc(OC)c(OC)c(OC)c2)cc1Cl
IC50 (MCF7): 141 nM
IC50 (HT-29 [1]): 167 nM
Ratio IC50 [2]: 0.84
half-life [3]: > 24 h
half-life [4]: > 24 h
half-life [5]: > 24 h

COc1ccc([C@H]2[C@H](Cl)C(=O)N2c2cc(OC)c(OC)c(OC)c2)cc1Cl
IC50 (MCF7): 91 nM
IC50 (HT-29 [1]): 144 nM
Ratio IC50 [2]: 0.63

COc1ccc([C@H]2[C@H](O)C(=O)N2c2cc(OC)c(OC)c(OC)c2)cc1I
IC50 (MCF7): 100 nM
IC50 (HT-29 [1]): 21 nM
Ratio IC50 [2]: 4.77

COc1ccc([C@H]2[C@H](Cl)C(=O)N2c2cc(OC)c(OC)c(OC)c2)cc1Br
IC50 (MCF7): 603 nM
IC50 (HT-29 [1]): 194 nM
Ratio IC50 [2]: 3.12

C=C[C@@H]1C(=O)N(c2cc(OC)c(OC)c(OC)c2)[C@H]1c1ccc(OC)c(C)c1
IC50 (MCF7): 328 nM
IC50 (HT-29 [1]): 197 nM
Ratio IC50 [2]: 1.67

C=C(C)[C@@H]1C(=O)N(c2cc(OC)c(OC)c(OC)c2)[C@H]1c1ccc(OC)c(I)c1
IC50 (MCF7): 1350 nM
IC50 (HT-29 [1]): 1050 nM
Ratio IC50 [2]: 1.29

COc1ccc([C@@H]2N(c3cc(OC)c(OC)c(OC)c3)C(=O)C2(Cl)Cl)cc1C
IC50 (MCF7): 747 nM
IC50 (HT-29 [1]): 319 nM
Ratio IC50 [2]: 2.34

C=C(C)[C@@H]1C(=O)N(c2cc(OC)c(OC)c(OC)c2)[C@H]1c1ccc(OC)c(C)c1
IC50 (MCF7): 773 nM
IC50 (HT-29 [1]): 358 nM
Ratio IC50 [2]: 2.16

C=C(C)[C@@H]1C(=O)N(c2cc(OC)c(OC)c(OC)c2)[C@H]1c1ccc(OC)c(Cl)c1
IC50 (MCF7): 270 nM
IC50 (HT-29 [1]): 480 nM
Ratio IC50 [2]: 0.56

COc1ccc([C@H]2[C@H](O)C(=O)N2c2cc(OC)c(OC)c(OC)c2)cc1Cl
IC50 (MCF7): 12 nM
IC50 (HT-29 [1]): 18 nM
Ratio IC50 [2]: 0.67
inhibition (Bos taurus): Active

COc1ccc([C@H]2[C@H](Oc3ccccc3)C(=O)N2c2cc(OC)c(OC)c(OC)c2)cc1I
IC50 (MCF7): 208 nM
IC50 (HT-29 [1]): 232 nM
Ratio IC50 [2]: 0.9

C=C(C)[C@@H]1C(=O)N(c2cc(OC)c(OC)c(OC)c2)[C@H]1c1ccc(OC)c(F)c1
IC50 (MCF7): 323 nM
IC50 (HT-29 [1]): 678 nM
Ratio IC50 [2]: 0.48

C=C[C@@H]1C(=O)N(c2cc(OC)c(OC)c(OC)c2)[C@H]1c1ccc(OC)c(Cl)c1
IC50 (MCF7): 120 nM
IC50 (HT-29 [1]): 293 nM
Ratio IC50 [2]: 0.41

COc1ccc([C@H]2[C@H](c3ccccc3)C(=O)N2c2cc(OC)c(OC)c(OC)c2)cc1Br
IC50 (MCF7): 651 nM
IC50 (HT-29 [1]): 325 nM
Ratio IC50 [2]: 2

COc1ccc([C@H]2[C@H](c3ccccc3)C(=O)N2c2cc(OC)c(OC)c(OC)c2)cc1
IC50 (MCF7): 15 nM
IC50 (HT-29 [1]): 22 nM
Ratio IC50 [2]: 0.68
